# Legend:
# [1] = Cmax in ICR mouse plasma at 50 mg/kg, po by LC-MS/MS analysis; format: ADME, organism-based; design: dose 50 mg/kg, route oral
# Liver [2] = experiment: Dose normalized AUC in ICR mouse liver at 50 mg/kg, po by LC-MS/MS analysis; format: ADME, organism-based; design: dose 50 mg/kg, route oral; details: in vivo
# [3] = Cytotoxicity against human HuH7 cells after 72 hrs by celltiter-glo assay; format: cell-based, Huh-7
# Method in brief: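 Replicon 1b Huh7 cells seeded 2 × 10⁴/well; after 24 h, 11 serial 2× dilutions from 100 μM (three repeats each) with no-compound control; 72 h at 37 °C, CO₂, log-phase growth; viability by CellTiter-Glo luminescence; CC₅₀ = concentration giving 50% signal.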
# Plasma = experiment: Dose normalized AUC in ICR mouse plasma at 50 mg/kg, po by LC-MS/MS analysis; format: ADME, organism-based; design: dose 50 mg/kg, route oral; details: in vivo
# [4] = Oral bioavailability in cynomolgus monkey at 50 mg/kg; format: ADME, organism-based, Macaca fascicularis; details: in vivo
# Liver [5] = experiment: AUC (0 to 24 hrs) in ICR mouse liver at 50 mg/kg, po by LC-MS/MS analysis; format: ADME, organism-based; design: time < 24 hr, dose 50 mg/kg, route oral; details: in vivo
# [6] = Oral bioavailability in ICR mouse at 50 mg/kg; format: ADME, organism-based; details: in vivo
# Hepatitis C virus = experiment: Antiviral activity against HCV1b infected in human HuH7 cells assessed as inhibition of viral replication after 48 hrs by luciferase reporter gene assay; format: functional, organism-based, Hepacivirus hominis; details: genotype 1b, Huh-7, 48 h
# Method in brief: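 Huh7 cells carrying genotype 1b bicistronic subgenomic replicon, seeded 2 × 10⁴/well without G-418; compounds added 18-24 h later, 48 h exposure; 3× or 4× serial dilutions over 0.0001-10 μM in triplicate/quadruplicate; Renilla luciferase read-out versus untreated cells; EC₅₀ by four-parameter sigmoidal nonlinear regression; at least three independent assays.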
# Liver [7] = experiment: AUC (0 to 6 hrs) in ICR mouse liver at 50 mg/kg, po by LC-MS/MS analysis; format: ADME, organism-based; design: time < 6 hr, dose 50 mg/kg, route oral; details: in vivo
# [8] = Metabolic stability in dog intestine S9 fraction assessed as compound remaining at 10 uM after 60 mins by HPLC analysis in presence of NADP; format: ADME, tissue-based, Canis lupus familiaris; details: read-out: Stability
# Method in brief: (§1)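 Liver or intestinal S9 at final 1 mg/mL in 50 mM potassium phosphate, with or without NADPH-regenerating system (1.3 mM NADP, 3.3 mM glucose-6-phosphate, 0.4 U/mL G6PDH, 3.3 mM MgCl₂); 10 min preincubation at 37 °C; compound at final 10 μM; samples at start and 60 min quenched in cold acetonitrile, centrifuged, HPLC; % parent remaining.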
# [9] = Metabolic stability in human liver S9 fraction assessed as compound remaining at 10 uM after 30 mins by HPLC analysis in presence of NADP; format: ADME, subcellular; details: read-out: Stability
# [10] = Metabolic stability in mouse plasma assessed as compound remaining at 1 ug/ml after 30 mins; format: ADME, cell-free; details: read-out: Stability
# [11] = Metabolic stability in human intestine S9 fraction assessed as compound remaining at 10 uM after 30 mins by HPLC analysis in absence of NADP; format: ADME, tissue-based; details: read-out: Stability
# [12] = Metabolic stability in human intestine S9 fraction assessed as compound remaining at 10 uM after 30 mins by HPLC analysis in presence of NADP; format: ADME, tissue-based; details: read-out: Stability
# [13] = Metabolic stability in dog liver S9 fraction assessed as compound remaining at 10 uM after 60 mins by HPLC analysis in absence of NADP; format: ADME, subcellular, Canis lupus familiaris; details: read-out: Stability; method in brief: as §1
# [14] = Metabolic stability in dog liver S9 fraction assessed as compound remaining at 10 uM after 60 mins by HPLC analysis in presence of NADP; format: ADME, subcellular, Canis lupus familiaris; details: read-out: Stability; method in brief: as §1
# [15] = Metabolic stability in human liver S9 fraction assessed as compound remaining at 10 uM after 30 mins by HPLC analysis in absence of NADP; format: ADME, subcellular; details: read-out: Stability
# [16] = Metabolic stability in dog intestine S9 fraction assessed as compound remaining at 10 uM after 60 mins by HPLC analysis in absence of NADP; format: ADME, tissue-based, Canis lupus familiaris; details: read-out: Stability; method in brief: as §1
# [17] = Metabolic stability in rat intestine S9 fraction assessed as compound remaining at 10 uM after 60 mins by HPLC analysis in absence of NADP; format: ADME, tissue-based; details: read-out: Stability
# Method in brief: (§2)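 Rat liver or intestinal S9 at 1 mg/mL final in 50 mM potassium phosphate, with or without NADPH-regenerating system (final 1.3 mM NADP, 3.3 mM glucose-6-phosphate, 0.4 U/mL G6P dehydrogenase, 3.3 mM MgCl2). Preincubated 10 min at 37 °C with shaking, started with compound at 10 μM final. Samples taken at 0 and 60 min, quenched in cold acetonitrile, centrifuged, and parent disappearance measured by HPLC.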
# [18] = Metabolic stability in cynomolgus monkey intestine S9 fraction assessed as compound remaining at 10 uM after 60 mins by HPLC analysis in presence of NADP; format: ADME, tissue-based, Macaca fascicularis; details: read-out: Stability; method in brief: as §1
# [19] = Metabolic stability in rat liver S9 fraction assessed as compound remaining at 10 uM after 60 mins by HPLC analysis in absence of NADP; format: ADME, subcellular; details: read-out: Stability; method in brief: as §2
# [20] = Metabolic stability in human liver S9 fraction assessed as compound remaining at 10 uM after 60 mins by HPLC analysis in presence of NADP; format: ADME, subcellular; details: read-out: Stability; method in brief: as §1
# [21] = Metabolic stability in rat liver S9 fraction assessed as compound remaining at 10 uM after 60 mins by HPLC analysis in presence of NADP; format: ADME, subcellular; details: read-out: Stability; method in brief: as §2
# [22] = Metabolic stability in cynomolgus monkey liver S9 fraction assessed as compound remaining at 10 uM after 60 mins by HPLC analysis in presence of NADP; format: ADME, subcellular, Macaca fascicularis; details: read-out: Stability; method in brief: as §1
# [23] = Metabolic stability in human intestine S9 fraction assessed as compound remaining at 10 uM after 60 mins by HPLC analysis in presence of NADP; format: ADME, tissue-based; details: read-out: Stability; method in brief: as §1
# [24] = Metabolic stability in cynomolgus monkey liver S9 fraction assessed as compound remaining at 10 uM after 60 mins by HPLC analysis in absence of NADP; format: ADME, subcellular, Macaca fascicularis; details: read-out: Stability; method in brief: as §1
# [25] = Metabolic stability in rat intestine S9 fraction assessed as compound remaining at 10 uM after 60 mins by HPLC analysis in presence of NADP; format: ADME, tissue-based; details: read-out: Stability; method in brief: as §2
# [26] = Metabolic stability in human intestine S9 fraction assessed as compound remaining at 10 uM after 60 mins by HPLC analysis in absence of NADP; format: ADME, tissue-based; details: read-out: Stability; method in brief: as §1
# [27] = Metabolic stability in cynomolgus monkey intestine S9 fraction assessed as compound remaining at 10 uM after 60 mins by HPLC analysis in absence of NADP; format: ADME, tissue-based, Macaca fascicularis; details: read-out: Stability; method in brief: as §1
# [28] = Metabolic stability in human liver S9 fraction assessed as compound remaining at 10 uM after 60 mins by HPLC analysis in absence of NADP; format: ADME, subcellular; details: read-out: Stability; method in brief: as §1
# [29] = Metabolic stability in cynomolgus monkey liver S9 fraction assessed as compound remaining at 10 uM after 30 mins by HPLC analysis in presence of NADP; format: ADME, subcellular, Macaca fascicularis; details: read-out: Stability
# [30] = Metabolic stability in cynomolgus monkey intestine S9 fraction assessed as compound remaining at 10 uM after 30 mins by HPLC analysis in absence of NADP; format: ADME, tissue-based, Macaca fascicularis; details: read-out: Stability
# [31] = Metabolic stability in cynomolgus monkey liver S9 fraction assessed as compound remaining at 10 uM after 30 mins by HPLC analysis in absence of NADP; format: ADME, subcellular, Macaca fascicularis; details: read-out: Stability
# [32] = Metabolic stability in mouse plasma assessed as compound remaining at 1 ug/ml after 4 hrs; format: ADME, cell-free; details: read-out: Stability
# [33] = Metabolic stability in cynomolgus monkey intestine S9 fraction assessed as compound remaining at 10 uM after 30 mins by HPLC analysis in presence of NADP; format: ADME, tissue-based, Macaca fascicularis; details: read-out: Stability
SMILES,Cmax [1],AUC (Liver [2]),CC50 at 72 h [3],AUC (Plasma),EC50 (Hepatitis C virus),AUC (Liver [7]),"remaining at 1 h, 10 µM [8]","remaining at 0.5 h, 1 ug/ml [10]","remaining at 1 h, 10 µM [13]","remaining at 1 h, 10 µM [14]","remaining at 1 h, 10 µM [16]","remaining at 1 h, 10 µM [17]","remaining at 1 h, 10 µM [19]","remaining at 1 h, 10 µM [20]","remaining at 1 h, 10 µM [21]","remaining at 1 h, 10 µM [23]","remaining at 1 h, 10 µM [25]","remaining at 1 h, 10 µM [26]","remaining at 1 h, 10 µM [28]",also measured
C[C@@]1(O)[C@H](O)[C@@H](CO)O[C@H]1n1cnc2c(=O)[nH]c(N)nc21 [2'-B-METHYL-GUANOSINE],5.2 µg/mL,737 ng·h/g,> 100 µM,0.411 µg·h/mL,3.5 µM,16510 ng·h/g,–,–,–,–,–,–,–,–,–,–,–,–,–,bioavailability [4]: 10%; AUC (Liver [5]): 36868 ng·h/g; bioavailability [6]: 85%
CC(C)C[C@H](NP(=O)(OC[C@H]1O[C@@H](n2cnc3c(=O)[nH]c(N)nc32)[C@](C)(O)[C@@H]1O)Oc1cccc2ccccc12)C(=O)OCc1ccccc1 (some centres not stated),–,–,> 50 µM,–,0.12 µM,–,12%,2%,48%,14%,33%,–,–,–,–,–,–,–,–,"remaining at 0.5 h, 10 µM [9]: 0%; remaining at 0.5 h, 10 µM [11]: 28%; remaining at 0.5 h, 10 µM [12]: 8%; remaining at 0.5 h, 10 µM [15]: 44%"
C[C@H](NP(=O)(OC[C@H]1O[C@@H](n2cnc3c(=O)[nH]c(N)nc32)[C@](C)(O)[C@@H]1O)Oc1cccc2ccccc12)C(=O)OCC(C)(C)C (some centres not stated),0.262 µg/mL,32 ng·h/g,> 100 µM,0.038 µg·h/mL,0.057 µM,1584 ng·h/g,42%,0.3%,87%,49%,56%,86%,31%,7%,5%,28%,57%,49%,59%,"remaining at 1 h, 10 µM [18]: 20%; remaining at 1 h, 10 µM [22]: 16%; remaining at 1 h, 10 µM [24]: 88%; remaining at 1 h, 10 µM [27]: 68%"
CC(C)[C@H](NP(=O)(OC[C@H]1O[C@@H](n2cnc3c(=O)[nH]c(N)nc32)[C@](C)(O)[C@@H]1O)Oc1cccc2ccccc12)C(=O)OCc1ccccc1 (some centres not stated),0.504 µg/mL,97 ng·h/g,> 100 µM,0.04 µg·h/mL,0.76 µM,1940 ng·h/g,56%,89%,75%,56%,72%,81%,62%,0%,8%,24%,65%,70%,78%,"remaining at 0.5 h, 10 µM [29]: 0%; remaining at 0.5 h, 10 µM [30]: 77%; remaining at 0.5 h, 10 µM [31]: 77%; remaining at 4 h, 1 ug/ml [32]: 66%; remaining at 0.5 h, 10 µM [33]: 25%"

# From ChEMBL document CHEMBL1177718, “Phosphoramidate ProTides of 2'-C-methylguanosine as highly potent inhibitors of hepatitis C virus. Study of their in vitro and in vivo properties” (J Med Chem, 2010)
